Source: PubChem
Compounds with a hit are over-represented: about 1.9% of the library has one in this group of screens.
SUMO HTRF inh: inhibitors of in vitro SUMOylation cascade, primary screen, biochemical, HTRF, uHTS. SUMO-conjugating enzyme UBC9 (Homo sapiens), P63279. HTRF SUMOylation assay, SAE1/SAE2 + UBC9. inhibition, % at 35 µM. actives 0.36% (n = 290,000). AID 2006, 2009; in the data active = inhibition above about 50%, passing the limit was not always enough
p-CIP stab down: p/CIP-EGFP fusion destabilizers, primary screen, fluorescence, F442A cells; 16 h; decrease of EGFP signal, % at 10 µM; actives 0.01% (n = 290,000);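 active = EGFP signal decrease of at least 30% at 10 µM or well 3 SD below plate mean, unless failing retest; inactive = the rest, including hits failing retest or dose response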
IMP-1 inhibitor: IMP-1 metallo-beta-lactamase inhibitors, primary screen, biochemical, epi-absorbance readout, Pseudomonas aeruginosa enzyme; inhibition, % at 5.6 µM; actives 0.45% (n = 290,000); metallo-beta-lactamase IMP-1 (Pseudomonas aeruginosa); AID 1556, 2009; purified IMP-1, nitrocefin hydrolysis, epi-absorbance fluorescence;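 active = inhibition above the mean plus 3 SD of all compounds in the same screening run, cut at about 4.5% in these data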;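 note: 0% = IMP-1 with DMSO and 100% = DMSO wells lacking enzyme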
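System: purified recombinant IMP-1 beta-lactamase. Medium: Zinc- and detergent-supplemented HEPES buffer, pH 7.1. Compound: one 5.6 µM dose […]. Schedule: 15 min preincubation plus 25 min reaction at 25 °C. Technique: Epi-absorbance fluorescence, 480 nm excitation, 530 nm emission.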
VIM-2 inh: VIM-2 metallo-beta-lactamase inhibitors, primary screen, biochemical, epi-absorbance readout, Pseudomonas aeruginosa enzyme; purified VIM-2, nitrocefin hydrolysis, epi-absorbance fluorescence; inhibition, % at 5.6 µM; actives 0.89% (n = 290,000); AID 1527, 2009;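 active = inhibition above the mean of all tested compounds plus 3 SD, cutoff set per screening run, cut at about 7.5% in these data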;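 note: red hydrolysis product quenches plate fluorescence so inhibitors raise well fluorescence; 0% = enzyme with DMSO and 100% = DMSO without enzyme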
T cell modulator: modulators of CD8 T cell-vesicle binding, primary screen, mouse 2C CD8+ T cells, flow cytometry. 2C CD8+ T cell-vesicle binding; hits give low values. response (vesicle binding), % at 7 µM. actives 0.068% (n = 330,000);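 active = response, share of CD8 T cells binding vesicles, and their 90th percentile fluorescence all below set limits, cut at about 80% in these data, passing the limit was not always enough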;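 note: values below 100% mean blocked vesicle binding to the CD8+ T cells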
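Benchmarks: naked versus QL9-loaded vesicles / Assay system: purified 2C TCR transgenic mouse naive CD8+ T cells / Technique: high-throughput flow cytometry with anti-B7-1 and anti-CD8 staining / Timing: Cell–vesicle co-incubation 1.5 h at 37 °C, staining 20 min on ice / Read-out: percent CD8+ FL2 mean versus row control / Probe or stimulus: QL9-loaded Drosophila micro-vesicles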
Fh CTSL1 inh: Fasciola hepatica cathepsin L1 inhibitors, primary screen, counter-screen for PFM18AAP inhibitor project, biochemical, QFRET, fluorogenic peptide substrate; AID 1906, 2009; inhibition, % at 5.96 µM; recombinant F. hepatica cathepsin L1, Z-Leu-Arg-MCA fluorescence; actives 0.49% (n = 300,000);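 active = inhibition above the mean of all tested compounds plus 3 SD, set per screening campaign, cut at about 17% in these data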;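 note: 0% = plate median of test compound wells and 100% = 1 µM Z-Phe-Ala-diazomethylketone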
VIM-2 inh confirm: P. aeruginosa VIM-2 enzyme inhibition – biochemical, epi-absorbance, HTS, confirmation; shares compounds with IMP-1 inhibitor; purified VIM-2 enzyme, nitrocefin absorbance; inhibition, % at 5.6 µM; actives 73% (n = 200); in the data active = inhibition above about 8%;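 note: 0% = enzyme with vehicle and 100% = no enzyme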
TEM-1 inh 2: Serine beta-lactamase TEM-1 inhibition, biochemical epi-absorbance counter-screen for IMP-1/VIM-2 inhibitor program. shares compounds with IMP-1 inhibitor. TEM-1 beta-lactamase, nitrocefin absorbance inhibition. inhibition, % at 5.6 µM. actives 50% (n = 200); in the data active = inhibition above about 0.66%
IMP-1 inh conf: IMP-1 metallo-beta-lactamase inhibitors, confirmation, biochemical, epi-absorbance, hits shared with VIM-2 screen | shares compounds with IMP-1 inhibitor | inhibition, % at 5.6 µM | purified IMP-1 enzyme, absorbance substrate hydrolysis | actives 60% (n = 200) | AID 2189, 2009; in the data active = inhibition above about 4.9%;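 note: 0% = enzyme with vehicle and 100% = vehicle without enzyme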
Active calls of the source: *; i = inactive; . = no result shown.

SMILES | SUMO HTRF inh | p-CIP stab down | IMP-1 inhibitor | VIM-2 inh | T cell modulator | Fh CTSL1 inh | VIM-2 inh confirm | TEM-1 inh 2 | IMP-1 inh conf
O=C(COC(=O)c1ccc(O)cc1O)Nc1cccc2ccccc12 | . | . | . | . | 234.9 | . | . | . | .
COc1ccc(C(=O)Nc2ccc(/C(C)=N/NC(=O)c3ccncc3)cc2)cc1 | 7.7 | -12.7 | 32.4* | 13.6* | 364.5 | -1.7 | 12.3* | -4.7 | 18.9*
CCn1c2ccccc2c2nnc(SCCN3CCOCC3)nc21 | -16.5 | 7.5 | 0.0 | 3.4 | 0.0 | 0.6 | . | . | .
Nc1cccc(N2C(=O)c3cccc4c(N)ccc(c34)C2=O)c1 | 30.3 | -100.8 | 18.0* | 21.6* | 150.2 | -4.5 | 18.1* | 21.0* | 14.0*
COc1ccc2c(C)c(C(=O)N3CCN(Cc4ccccc4)CC3)oc2c1 | -3.0 | -7.7 | -3.8 | -2.7 | 264.5 | . | . | . | .
O=C(c1cccn2c(=O)c3cc(Cl)ccc3nc12)N1CCN(Cc2ccc3c(c2)OCO3)CC1 | 24.1 | 10.0 | -4.4 | 0.5 | 178.4 | 2.5 | . | . | .
CCOc1ccc(Nc2nc(NCCN3CCOCC3)nc(OC)n2)cc1 | 11.6 | -3.0 | 37.5* | 41.7* | 454.5 | -1.8 | -0.1 | -3.9 | -1.4
Oc1ccc(Cn2ccnc2)c2cccnc12 | -57.4 | -1.4 | 26.1* | 10.3* | 266.8 | 1.2 | 20.7* | -2.6 | 43.8*
CCOC(=O)[C@H]1[C@H]2COc3ccc(C)cc3[C@@H]2N2C(=O)c3cc(Br)ccc3NC(=O)[C@@]12C | . | . | . | . | 197.5 | . | . | . | .
CC(=O)Oc1ccccc1-c1nc(/C=C/c2ccccc2)no1 | -9.2 | 7.6 | -1.3 | -0.6 | 160.9 | . | . | . | .
CCCCN(CC)CCCNC(=O)c1cn(C)c(=O)c2c1c1ccccc1n2C | 7.4 | -5.4 | -1.6 | 4.6 | 291.9 | -0.1 | . | . | .
CCN(CC)C(=O)C1c2ccccc2Oc2ccccc21 | 19.2 | -24.4 | 17.2* | 18.4* | 445.0 | 1.4 | 2.2 | 1.6* | 0.7
Cc1cccc(C(=O)NN2C(=O)C3C(c4ccccc4)C=CC(c4ccccc4)C3C2=O)c1 (stereo not given) | -26.1 | -12.2 | 20.6* | 7.3 | 355.6 | 2.1 | -0.3 | -5.4 | 1.9
CC(Oc1ccc2c3c(c(=O)oc2c1)CCCC3)C(=O)NCCN1CCOCC1 (stereo not given) | 13.4 | -1.2 | -0.8 | 6.9 | 383.9 | 1.2 | . | . | .
Cn1c(=O)c(NCCc2ccccc2)c2c3c(cccc31)C(=O)c1ccccc1-2 | 46.0 | -334.3 | 36.3* | 36.6* | 646.0 | 0.6 | 28.4* | 63.9* | 23.7*
CC1CCCCC12NC(=O)N(CC(=O)Nc1nccs1)C2=O (stereo not given) | . | . | . | . | 506.9 | . | . | . | .
CC(=O)Oc1ccc2c(c1)Oc1cc(OC(C)=O)ccc1C21OC(=O)c2ccccc21 | -9.9 | -4.2 | 140.4* | 142.8* | i | -9.4 | 13.8* | 3.3* | 4.7*
CC(NC(=O)COC(=O)Cc1ccc(Cl)cc1)c1ccccc1 (stereo not given) | . | . | . | . | 166.7 | . | . | . | .
CCNc1c2c3c(cccc3n(C)c1=O)C(=O)c1ccccc1-2 | 37.8 | -569.8 | 22.9* | 22.4* | 302.2 | 2.1 | 60.0* | 69.1* | 41.0*
Cn1c(=O)c(NCCO)c2c3c(cccc31)C(=O)c1ccccc1-2 | 55.3* | -742.6 | 95.7* | 90.2* | 330.5 | 4.6 | 108.1* | 157.9* | 95.2*
O=C1CSC(=S)N1/N=C/c1cc(Br)c(O)c(Br)c1 | 17.6 | -20.7 | 22.6* | 13.3* | 845.6 | -0.4 | 26.1* | 3.6* | 37.3*
CCCCNc1c2c3c(cccc3n(C)c1=O)C(=O)c1ccccc1-2 | 24.8 | -6.8 | 28.2* | 22.6* | i | 2.5 | 34.1* | 52.5* | 27.6*
Nc1nc(COC(=O)C2CC(=O)N(CCc3ccccc3)C2)nc(Nc2ccccc2)n1 (stereo not given) | . | . | . | . | 297.9 | . | . | . | .
CC(=O)Oc1cc2cccc(OC(C)=O)c(=O)c2c(OC(C)=O)c1OC(C)=O | 30.2 | -0.8 | 8.9* | 6.9 | 280.1 | -4.6 | 1.9 | -2.9 | -1.7
COc1cc(OC)c(/C=N/NC(=O)c2ccncc2)cc1Br | 28.1 | -12.0 | -2.9 | -3.9 | 339.6 | 0.2 | . | . | .
SMILES | SUMO HTRF inh | p-CIP stab down | IMP-1 inhibitor | VIM-2 inh | T cell modulator | Fh CTSL1 inh | VIM-2 inh confirm | TEM-1 inh 2 | IMP-1 inh conf
Cc1cccc(N2C(=O)c3cccc4c(N)ccc(c34)C2=O)c1 | 29.8 | -275.1 | 24.8* | 21.3* | 233.3 | 6.9 | 21.3* | 30.7* | 18.8*
CN(C)c1ccc(/C=N/N(CCO)C2=NS(=O)(=O)c3ccccc32)cc1 | 45.7 | -5.8 | 18.0* | 42.4* | 207.8 | 0.0 | 39.6* | 42.1* | 30.5*
Nc1ccc(-c2c3ccc(=O)cc-3oc3cc(O)ccc23)cc1C(=O)O | 21.4 | -477.2 | 51.2* | 70.3* | 329.4 | 4.1 | 58.7* | 61.7* | 41.7*
Cc1cc(C)c2cc(C(=O)N3CCC(N4CCCCC4)CC3)[nH]c2c1 | 8.2 | -9.1 | -2.5 | -1.3 | 323.4 | -1.3 | . | . | .
Cc1cccc(C)c1NC(=O)C1c2cccc[n+]2CC(=O)N1Cc1ccc2c(c1)OCO2 (stereo not given) | -5.8 | 6.7 | -2.0 | -2.7 | 412.3 | -0.6 | . | . | .
CCS(=O)(=O)c1ccc(O)c(NC(=O)Nc2ccccc2OC)c1 | 10.1 | 1.3 | -1.0 | -1.0 | 907.9 | 1.5 | . | . | .
CN(C)c1ccc(C(=O)/C=C/c2cccnc2)cc1 | 8.1 | -5.5 | -3.7 | -1.1 | 311.9 | 2.0 | . | . | .
Cc1cc(/C=N/NC(N)=S)c(O)c(/C=N/NC(N)=S)c1 | 34.6 | -80.0 | 27.1* | 26.0* | 166.6 | 19.5* | 26.4* | -1.7 | 25.1*
